The term IC50 denotes the concentration that inhibits the measured activity by half. In general, inhibition refers to the percentage by which the read-out fell short of the control.

From ChEMBL document CHEMBL2434913 (Bioorg Med Chem Lett, 2013) come the findings set out here.

Assay [1] concerns the target T1, Prostaglandin G/H synthase 2 (Mus musculus, UniProt Q05769).
T1 sequence (Q05769 whole entry): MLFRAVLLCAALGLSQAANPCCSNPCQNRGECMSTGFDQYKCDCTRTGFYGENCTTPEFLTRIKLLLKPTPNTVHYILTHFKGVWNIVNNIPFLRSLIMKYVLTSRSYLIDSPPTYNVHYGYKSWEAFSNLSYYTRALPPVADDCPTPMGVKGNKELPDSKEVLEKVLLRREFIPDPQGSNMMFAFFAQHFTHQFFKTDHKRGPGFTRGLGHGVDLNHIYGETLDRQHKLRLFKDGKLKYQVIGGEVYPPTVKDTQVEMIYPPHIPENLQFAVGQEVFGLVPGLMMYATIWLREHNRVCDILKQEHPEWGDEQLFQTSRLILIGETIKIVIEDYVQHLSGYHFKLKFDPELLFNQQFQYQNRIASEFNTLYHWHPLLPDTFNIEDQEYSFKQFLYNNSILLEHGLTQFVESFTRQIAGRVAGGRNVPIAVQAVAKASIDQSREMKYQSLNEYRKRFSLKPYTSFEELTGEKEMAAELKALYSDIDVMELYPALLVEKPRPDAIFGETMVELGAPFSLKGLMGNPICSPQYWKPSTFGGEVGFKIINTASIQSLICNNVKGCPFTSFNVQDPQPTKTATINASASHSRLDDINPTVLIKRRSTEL
Nature of the assay: Inhibition of purified mouse COX-2 assessed as inhibition of PGE2-G/PGD2-G formation preincubated for 3 mins before 2-AG substrate addition measured after 30 seconds by LC-MS-MS method.

The target in assay [2] is T2, Prostaglandin G/H synthase 2 (Mus musculus) (UniProt Q05769).
T2 sequence (whole entry): T1 sequence (Q05769 whole entry)
Nature of the assay: Inhibition of purified mouse COX-2 assessed as inhibition of PGE2/PGD2 formation preincubated at 10 uM for 3 mins before arachidonic acid substrate addition measured after 30 seconds by LC-MS-MS method. Summed up: (§1)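 Purified murine COX-2 (50 nM) preincubated 3 min with test agent at 10 µM in DMSO, alongside a solvent control. Then 2-AG or AA added at 5 µM, 37 °C, for 30 s. Read-out is percent inhibition of substrate oxygenation versus control. Mean ± SD, n = 6.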

The target in assay [3] is T2, Prostaglandin G/H synthase 2 (Mus musculus). Nature of the assay: Inhibition of purified mouse COX-2 assessed as inhibition of PGE2-G/PGD2-G formation preincubated at 10 uM for 3 mins before 2-AG substrate addition measured after 30 seconds by LC-MS-MS method. The essentials: as §1
For assay [4], the target named is T1, Prostaglandin G/H synthase 2. As to the kind of experiment: Inhibition of purified mouse COX-2 assessed as inhibition of PGE2/PGD2 formation preincubated for 3 mins before arachidonic acid substrate addition measured after 30 seconds by LC-MS-MS method.

As to `O=C(O)Cc1ccccc1Nc1c(F)cccc1Cl`, the IC50 in assay [1] was 40 nM.

For `Cc1ccc(Nc2c(Cl)cc(Cl)cc2Cl)c(CC(=O)O)c1`, in assay [2], the inhibition turned out to be 32%. In assay [1], the IC50 turned out to be 70 nM.

Turning to `O=C(O)Cc1ccccc1Nc1ccccc1Cl`, the IC50 in assay [1] was 3900 nM.

As for `Cc1ccc(Nc2c(F)cccc2F)c(CC(=O)O)c1`, the inhibition in assay [2] stood at 0%. The concentration for half-maximal inhibition (IC50) in assay [1] was determined as 1000 nM.

`O=C(O)Cc1ccccc1Nc1ccccc1F`: the inhibition in assay [2] stood at 0%; in assay [3], 25%.

For the molecule `Cc1ccc(Nc2ccccc2)c(CC(=O)O)c1`, the inhibition came to 10% in assay [2] and 0% in assay [3].

In the case of `O=C(O)Cc1ccccc1Nc1c(Cl)cc(Br)cc1Cl`, the inhibition in assay [2] stood at 55%. For the same molecule, the IC50 is 140 nM in assay [4] and 60 nM in assay [1].

On to `Cc1cccc(F)c1Nc1ccccc1CC(=O)O`, for which the inhibition was determined as 0% in assay [2] and 15% in assay [3].

Regarding `Cc1ccc(Nc2c(Cl)cccc2Cl)c(CC(=O)O)c1`, the inhibition in assay [2] stood at 60%. The values for the IC50 in assay [4] and in assay [1] were 200 nM and 30 nM, respectively.

On to `Cc1ccc(Nc2c(C)cccc2F)c(CC(=O)O)c1`, for which the inhibition in assay [2] and in assay [3] was 0% throughout.

Take `O=C(O)Cc1ccccc1Nc1c(F)cccc1F`: in assay [1], the IC50 was 1200 nM.

`Cc1ccc(Nc2ccccc2F)c(CC(=O)O)c1`: in assay [2], the inhibition turned out to be 0%. For the same molecule, in assay [1], the IC50 amounted to 1800 nM.

On to `Cc1ccc(Nc2ccccc2Cl)c(CC(=O)O)c1`, for which, in assay [2], the inhibition came to 0%. Also, the IC50 in assay [1] amounted to 60 nM.
